Assay results taken from ChEMBL document CHEMBL1122469, “Synthesis of 1-(aminomethyl)-1,2,3,4-tetrahydroisoquinolines and their actions at adrenoceptors in vivo and in vitro” (J Med Chem, 1983).
Active and inactive are the calls of the source. No cut-off for these calls is given here.

What was measured:
[1] = target: T1, Adrenergic receptor beta (Homo sapiens, UniProt P08588+P07550+P13945); assay: Beta adrenergic receptor agonist activity in reserpine pre-treated guinea pig, isolated, spontaneously beating, right atrial preparation; type: functional, tissue-based; settings: Cavia porcellus; Cardiac atrium; target entry is the homologue from another species
Procedure, shortened: (§1)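 Guinea pigs given reserpine 5 mg/kg i.p., atria removed 18–24 h later and tested with tyramine 17 µmol/L beforehand. Spontaneously beating right atria in Krebs–Henseleit under 0.02 N tension, rate recorded. Cumulative isoproterenol curves (second used, corrected) and one test curve at 30-min intervals. Ratio = molar concentration at 50% own maximum ÷ isoproterenol equivalent, same experiment.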

[2] = Ratio of compound Emax(50) to that of isoproterenol Emax(50) in reserpine-pretreated, guinea pig, isolated, spontaneously beating, right atrial preparation; Expressed as drug Emax(50)/Iso Emax(50) mean; type: functional, Cardiac atrium; procedure, shortened: as §1
[3] = target: T1, Adrenergic receptor beta; assay: Beta adrenergic receptor antagonistic activity in guinea pig, isolated, carbachol-contracted tracheal preparations; type: functional, Cavia porcellus; settings: target entry is the homologue from another species
Procedure, shortened: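 Guinea pig trachea contracted with carbachol 10 µmol/L, 0.02 N resting tension, Krebs–Henseleit bath. Isoproterenol relaxation curves before and 15 min after antagonist, repeated at higher concentrations after washing. pA2 and slope from Schild plot (Arunlakshana–Schild). Slope difference from 1.0 tested by Student's t test.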

[4] = target: T1, Adrenergic receptor beta; assay: Beta adrenergic receptor antagonistic activity in reserpine pre-treated guinea pig, isolated, spontaneously beating, right atrial preparation; type: functional, tissue-based, Cavia porcellus, Cardiac atrium; settings: target entry is the homologue from another species
[5] = system: Felis catus; assay: Activity ratio of molar concentration to molar concentration of isoproterenol in DBP in choralose anaesthetized cats; type: functional
Procedure, shortened: (§2)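 Chloralose (80 mg/kg) plus sodium phenobarbitone (6 mg/kg) i.p.-anesthetized, bilaterally vagotomized cats (2.3–3.6 kg, either sex), spontaneously breathing via tracheal cannula. Brachial vein injection in 0.9% NaCl. Carotid blood pressure and pulse-triggered heart rate recorded. Concurrent cumulative dose–response curves followed isoproterenol. Ratio = molar dose giving 50% of own maximum ÷ isoproterenol molar dose giving 50% of its maximum, same animal.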

[6] = Ratio of compound Emax(50) to that of isoproterenol Emax(50) in guinea pig, isolated, spontaneously beating, right atrial preparation; Expressed as drug Emax(50)/Iso Emax(50) mean; type: functional, Cardiac atrium
Procedure, shortened: (§3)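 Right atria from guinea pigs (300–400 g, either sex) killed by cervical dislocation, in 10-mL Krebs–Henseleit baths under 0.02 N tension, spontaneously beating; rate read by tachograph. Two cumulative isoproterenol curves, then one test-compound curve, 30-min intervals, three washes after each. The second isoproterenol curve was the reference, with a desensitization correction (factor 1.2). Intrinsic activity relative to isoproterenol = 1. Ratio = molar EC50 of drug ÷ molar EC50 of isoproterenol, same experiment.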

[7] = target: T1, Adrenergic receptor beta; assay: Beta adrenergic receptor agonist activity at compound concentration of 100 ug/mL in guinea pig, isolated, carbachol-contracted tracheal preparations; type: functional; settings: Cavia porcellus; target entry is the homologue from another species
[8] = system: Felis catus; assay: Activity ratio of molar concentration to molar concentration of isoproterenol in HR in choralose anaesthetized cats; type: functional; procedure, shortened: as §2
[9] = target: T1, Adrenergic receptor beta; assay: Beta adrenergic receptor agonist activity in guinea pig, isolated, spontaneously beating, right atrial preparation; type: functional, tissue-based; settings: Cavia porcellus; Cardiac atrium; target entry is the homologue from another species; procedure, shortened: as §3
[10] = target: T1, Adrenergic receptor beta; assay: Beta adrenergic receptor agonist activity a in guinea pig, isolated, carbachol-contracted tracheal preparations; type: functional; settings: Cavia porcellus; target entry is the homologue from another species
Procedure, shortened: (§4)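 Guinea pigs (300–400 g, either sex) killed by cervical dislocation. Trachea mounted in a 10-mL bath of Krebs–Henseleit under 0.02 N resting tension. Tone raised submaximally with carbachol 10 µmol/L, and relaxation recorded. Cumulative test-compound curves went up to 100 µg/mL, referenced to isoproterenol (=1). Where no maximum was reached, values reflect the 100 µg/mL response. Ratios were taken at 15% of isoproterenol maximum.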

[11] = target: T1, Adrenergic receptor beta; assay: Beta adrenergic receptor antagonistic activity in reserpine pre-treated guinea pig, isolated, spontaneously beating, right atrial preparation; NA = No antagonism of isoproterenol responses up to 2.2 x 10E-8 mol/L; type: functional, tissue-based; settings: Cavia porcellus; Cardiac atrium; target entry is the homologue from another species
Procedure, shortened: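 Guinea pigs given reserpine 5 mg/kg i.p. 18–24 h before tissue removal, then checked with tyramine 17 µmol/L. Spontaneously beating right atrium held in Krebs–Henseleit at 0.02 N tension, with rate read by tachograph. Isoproterenol cumulative curves were run before and 15 min after adding the test drug, then repeated after washing at higher drug concentration. pA2 was determined by the Arunlakshana–Schild method.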

[12] = target: T1, Adrenergic receptor beta; assay: Beta adrenergic receptor antagonistic activity in guinea pig, isolated, carbachol-contracted tracheal preparations; NA = No antagonism of isoproterenol responses up to 2.2 x 10E-8 mol/L; type: functional; settings: Cavia porcellus; target entry is the homologue from another species
[13] = target: T1, Adrenergic receptor beta; assay: Beta adrenergic receptor agonist activity in guinea pig, isolated, carbachol-contracted tracheal preparations; type: functional; settings: Cavia porcellus; target entry is the homologue from another species; procedure, shortened: as §4

Row | Compound | Intrinsic activity [1] | pD2 [1] | Ratio [2] | pA2 [3] | pA2 [4] | Activity ratio [5] | Ratio [6] | Intrinsic activity [7] | pD2 [7] | Activity ratio [8] | Intrinsic activity [9] | pD2 [9] | Intrinsic activity [10] | pA2 [11] | pA2 [12] | pD2 [13]
1 | CC(C)NCC1NCCc2cc(O)c(O)cc21 (centres undefined) | 0.59 | 5.18 | 4400 | 5.05 | 4.84 | 2200 | 2700 | 0.06 | 3.49 | 1700 | 0.42 | 5.05 |  |  |  | 
2 | Oc1ccc(CC2NCCc3cc(O)c(O)cc32)cc1O (centres undefined) | 0.95 | 7.05 | 38 |  |  |  | 26 |  |  |  | 0.94 | 6.96 | 0.62 | inactive | inactive | 6.45
3 | CC(C)(C)NCC1NCCc2cc(O)c(O)cc21 (centres undefined) | 0.29 | 5.23 | 3600 | 5.76 | 4.68 |  | 2100 | 0.18 | 3.51 | 900 | 0.14 | 5.1 |  |  |  | 
4 | NCC1NCCc2cc(O)c(O)cc21 (centres undefined) | 0.53 | 4.22 | 32600 | 4.66 | 4.63 |  | 8800 | 0.2 | 3.44 | 12700 | 0.7 | 4.49 |  |  |  | 
